According to PubChem BioAssay:
Active and inactive are the calls of the source.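 Rule for the calls, unless noted: active = viability at or under a set limit in both replicates, limit being median viability minus 3 SD (cut at about 48% in these data, passing the limit was not always enough); inconclusive = at or under the limit in just one replicate; inactive = at or above the limit in both replicates.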

How the values were obtained:
[1] = reducers of endogenous Her2 protein level, primary screen, SKBR3 breast tumor cells, AlphaScreen, ATP viability (AID 461;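 active = Her2 level under about 52% in both replicate screens, with viability over 70% of control, limit read from the data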;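 for Her2 level: lower value means less Her2 protein in the cells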;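 for viability: percent of carrier control wells set as 100% viability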); conditions: 18-24 h, measured here: SKBR3 viability, ATP luminescence, at 10 µM
[2] = target: Receptor tyrosine-protein kinase erbB-2 (Homo sapiens) (UniProt P04626); assay: as above; conditions: 18-24 h, at 10 µM, stronger effect = lower value
Chain of Receptor tyrosine-protein kinase erbB-2 (Homo sapiens) (P04626 whole entry, looked up): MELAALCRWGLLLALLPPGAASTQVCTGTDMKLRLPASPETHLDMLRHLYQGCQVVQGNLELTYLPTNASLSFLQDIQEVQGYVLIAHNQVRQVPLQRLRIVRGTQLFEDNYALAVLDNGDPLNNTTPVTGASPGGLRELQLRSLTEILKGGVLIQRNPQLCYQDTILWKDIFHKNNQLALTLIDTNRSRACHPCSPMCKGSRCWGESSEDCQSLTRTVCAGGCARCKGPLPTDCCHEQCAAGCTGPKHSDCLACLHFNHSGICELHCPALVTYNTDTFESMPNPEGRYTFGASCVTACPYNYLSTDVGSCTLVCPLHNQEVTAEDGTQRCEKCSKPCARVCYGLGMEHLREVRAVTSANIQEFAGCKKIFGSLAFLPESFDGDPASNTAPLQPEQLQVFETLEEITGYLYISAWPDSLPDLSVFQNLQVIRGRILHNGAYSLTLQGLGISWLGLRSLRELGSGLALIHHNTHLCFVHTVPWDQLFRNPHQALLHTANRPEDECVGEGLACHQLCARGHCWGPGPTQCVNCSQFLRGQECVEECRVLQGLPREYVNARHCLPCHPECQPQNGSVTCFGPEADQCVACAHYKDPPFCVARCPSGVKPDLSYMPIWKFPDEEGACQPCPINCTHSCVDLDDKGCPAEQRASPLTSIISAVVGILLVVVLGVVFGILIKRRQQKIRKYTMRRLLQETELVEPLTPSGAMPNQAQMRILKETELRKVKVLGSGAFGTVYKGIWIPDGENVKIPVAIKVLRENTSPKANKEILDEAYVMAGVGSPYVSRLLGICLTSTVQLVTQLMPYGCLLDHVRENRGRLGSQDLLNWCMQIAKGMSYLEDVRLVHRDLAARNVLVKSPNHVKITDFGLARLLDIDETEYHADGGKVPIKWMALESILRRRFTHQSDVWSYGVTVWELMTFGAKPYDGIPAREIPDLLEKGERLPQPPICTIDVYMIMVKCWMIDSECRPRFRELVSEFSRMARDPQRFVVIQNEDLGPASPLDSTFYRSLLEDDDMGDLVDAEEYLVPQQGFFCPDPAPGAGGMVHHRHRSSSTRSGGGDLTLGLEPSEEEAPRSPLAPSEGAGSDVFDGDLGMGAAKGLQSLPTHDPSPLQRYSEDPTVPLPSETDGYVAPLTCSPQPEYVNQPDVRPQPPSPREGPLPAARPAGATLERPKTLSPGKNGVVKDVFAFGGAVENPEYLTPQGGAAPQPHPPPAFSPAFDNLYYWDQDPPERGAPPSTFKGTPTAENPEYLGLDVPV

[3] = SK-BR-3 cell growth inhibitors, pilot screen, 24 h, human (AID 572;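 active = viability at or below 10% of carrier control in both of two separate runs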;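 note: compound exposure lasted between 18 and 24 h rather than exactly 24 h; 100% = carrier-treated control wells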); conditions: SK-BR-3 viability, CellTiter-Glo luminescence, at 10 µM, stronger effect = lower value
[4] = HUVEC growth inhibition – cell-based, human, primary screen (AID 575;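 active = viability at or below 30% in both replicate assays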;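 note: 100% = median of untreated cell wells with 0.1% DMSO on each plate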); conditions: HUVEC proliferation, CellTiter-Glo luminescence, 72 h; at 10 µM; stronger effect = lower value
Summary of the method: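 material = primary HUVEC, no more than 12 passages | input = 1250 cells per well | controls = vehicle and MePR control wells | measured by = CTG luminescence | times = 72 h compound incubation | format = collagen-coated 384-well format | read-out = % viability vs DMSO wells | doses = single 10 µM dose, 0.1% DMSO, from 5x medium stock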

[5] = growth inhibitors of H69AR lung tumor, primary screen, human, duplicate replicates (AID 580); conditions: H69AR lung tumor cells viability, ATP luminescence, 72 h; at 10 µM; stronger effect = lower value;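 note: 100% = mean luminescence of untreated wells and 0% = no signal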
[6] = reversal of MRP1-mediated doxorubicin resistance, pilot screen, H69AR cells, doxorubicin co-treatment (AID 601;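 active = viability loss from added drug above about 55%, and viability with drug at most 40%, in both replicates, limit read from the data, passing the limit was not always enough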); conditions: CellTiter-Glo, 72 h, at 10 µM; for differential viability (reversal): stronger effect = higher value
[7] = 384-well plate pilot, post-Golgi transport modulator project, inhibition of yeast transport mutant growth (AID 636; in the data active = inhibition above about 31%); conditions: absorbance 615 nm, about 18 h, stronger effect = higher value
[8] = growth suppression of yeast trafficking mutant, preliminary HTS, modulators of trafficking downstream of Golgi apparatus project, 1536-format plate, OD 615 nm (AID 637; in the data active = inhibition above about 30%); conditions: yeast transport mutant growth, absorbance 615 nm, 18 h; stronger effect = higher value
[9] = H69AR cells + 2 uM doxorubicin, measured here: viability with 2 uM doxorubicin, stronger effect = lower value
[10] = H69AR cells, compound alone cytotoxicity

| SMILES | viability [1] [%] | Her2 level [2] | viability [3] | viability [4] | viability [5] | differential viability (reversal) ([6]; H69AR cells + 2 uM doxorubicin) | viability [6, 9] [%] | viability [6, 10] [%] | inhibition [7] | inhibition [8] |
| --- | --- | --- | --- | --- | --- | --- | --- | --- | --- | --- |
| Cc1nc2sc(C(c3ccccc3)N3CCN(c4ccccc4F)CC3)c(O)n2n1 (stereo not given) | 91.5 | 93.5% (inactive) | 91.5% (inactive) | 97.6% (inactive) | 100% (inactive) | 2.07% (inactive) | 98.1 | 100 | 0% (inactive) | -7.7% (inactive) |
| O=C(NCCC1=CCCCC1)c1cc2c(s1)CS(=O)(=O)C2 | 114 | 93.5% (inactive) | 114% (inactive) | 85.7% (inactive) | 88.5% (inactive) | 4.64% (inactive) | 83.8 | 88.5 | -3.77% (inactive) | -3.28% (inactive) |
| CC1=C(C(=O)NC2CCCC(C)C2C)C2(CCCCC2)OC1=O (stereo not given) | 118 | 100% (inactive) | 118% (inactive) | 97.6% (inactive) | 95.8% (inactive) | 8.08% (inactive) | 87.7 | 95.8 | -0.27% (inactive) | 3.67% (inactive) |
| COc1ccc(Br)cc1CNC(=O)CCc1nc(-c2ccc(C)cc2)no1 | 101 | 77.5% (inactive) | 101% (inactive) | 87.4% (inactive) | 94.2% (inactive) | 11.5% (inactive) | 82.7 | 94.2 | -4.34% (inactive) | -4.67% (inactive) |
| COc1ccc2[nH]c(=O)c(CNC3CCCCC3)cc2c1 | 101 | 93% (inactive) | 101% (inactive) | 115% (inactive) | 89.5% (inactive) | 5% (inactive) | 84.5 | 89.5 | -4.16% (inactive) | 0.5% (inactive) |
| COCCN(C(=O)c1csnn1)C(C(=O)NC1CCCCC1)c1cccs1 (stereo not given) | 100 | 89% (inactive) | 100% (inactive) | 94.7% (inactive) | 98.9% (inactive) | 11% (inactive) | 87.9 | 98.9 | -7.6% (inactive) | 2.86% (inactive) |
| CCOC(=O)c1sc(C)c2c(=O)n(CC)nnc12 | 94 | 111% (inactive) | 94% (inactive) | 98.3% (inactive) | 103% (inactive) | 1.48% (inactive) | 102 | 103 | -4% (inactive) | -9.52% (inactive) |
| CC(C)COc1ccc(C2NC(=O)NC2=O)cc1 (stereo not given) | 85.5 | 106% (inactive) | 85.5% (inactive) | 96.3% (inactive) | 103% (inactive) | -0.53% (inactive) | 103 | 103 | -0.52% (inactive) | -8.67% (inactive) |
| CC1CCN(S(=O)(=O)c2ccc(S(=O)(=O)NCC(=O)C(C)(C)C)cc2)CC1 | 108 | 97% (inactive) | 108% (inactive) | 92.7% (inactive) | 91.8% (inactive) | 6.57% (inactive) | 85.3 | 91.8 | -6.97% (inactive) | -8.23% (inactive) |
| COc1ccccc1CNC(=O)C1CCCN(S(=O)(=O)c2cnc[nH]2)C1 (stereo not given) | 94 | 102% (inactive) | 94% (inactive) | 105% (inactive) | 109% (inactive) | 16.7% (inactive) | 92.3 | 109 | 1.47% (inactive) | -0.98% (inactive) |
| CCc1cc(C)cc(OCCNC(=O)c2ncn[nH]2)c1 | 117 | 110% (inactive) | 117% (inactive) | 89.7% (inactive) | 90.8% (inactive) | 9.78% (inactive) | 81.1 | 90.8 | -3.95% (inactive) | -1.29% (inactive) |
| Cc1cc(C)cc(NS(=O)(=O)c2ccc3[nH]c(=O)[nH]c3c2)c1 | 108 | 89% (inactive) | 108% (inactive) | 90.1% (inactive) | 85.5% (inactive) | -0.57% (inactive) | 86 | 85.5 | -2.21% (inactive) | -4.5% (inactive) |
| CCN(CC)CCCC1(CN)OCCc2ccccc21 (stereo not given) | 98.5 | 88.5% (inactive) | 98.5% (inactive) | 93.3% (inactive) | 83.8% (inactive) | -18.9% (inactive) | 103 | 83.8 | -0.39% (inactive) | 23.8% (inactive) |
| O=C(Cn1c(=O)n(Cc2ccc3c(c2)OCO3)c(=O)c2ccccc21)N1CCCc2ccccc21 | 87.5 | 80.5% (inactive) | 87.5% (inactive) | 66.5% (inactive) | 82.2% (inactive) | 3.96% (inactive) | 78.3 | 82.2 | -0.39% (inactive) | 1.8% (inactive) |
| Cc1cnnc2c1-c1nonc1CC2 | 94.5 | 102% (inactive) | 94.5% (inactive) | 87.4% (inactive) | 105% (inactive) | 15.2% (inactive) | 90.1 | 105 | -6.13% (inactive) | 2.74% (inactive) |
| CCN1CCCC1CN=Cc1c(O)n(-c2ccccc2)c(=O)c2ccccc12 (stereo not given) | 82 | 106% (inactive) | 82% (inactive) | 96.9% (inactive) | 92.9% (inactive) | -2.08% (inactive) | 95 | 92.9 | -6.89% (inactive) | -2.54% (inactive) |

| SMILES | viability [1] [%] | Her2 level [2] | viability [3] | viability [4] | viability [5] | differential viability (reversal) ([6]; H69AR cells + 2 uM doxorubicin) | viability [6, 9] [%] | viability [6, 10] [%] | inhibition [7] | inhibition [8] |
| --- | --- | --- | --- | --- | --- | --- | --- | --- | --- | --- |
| CC1=C(C#N)C(=O)NC(C)(C)C1 | 114 | 102% (inactive) | 114% (inactive) | 91.8% (inactive) | 89.3% (inactive) | 3.02% (inactive) | 86.3 | 89.3 | -6% (inactive) | 1.8% (inactive) |
| CCC(=O)N1C(=O)CCN(C(C)=O)c2ccccc21 | 86.5 | 106% (inactive) | 86.5% (inactive) | 100% (inactive) | 103% (inactive) | -1.28% (inactive) | 104 | 103 | -4.67% (inactive) | 0.32% (inactive) |
| Fc1ccccc1-c1nc(NCCCN2CCOCC2)c2ccccc2n1 | 94 | 107% (inactive) | 94% (inactive) | 85.6% (inactive) | 72.2% (inactive) | -7.69% (inactive) | 79.9 | 72.2 | -0.68% (inactive) | 9.21% (inactive) |
| CCCCCCn1c(SCCCC)nc2c1c(=O)[nH]c(=O)n2C | 93.5 | 99% (inactive) | 93.5% (inactive) | 72.7% (inactive) | 88.2% (inactive) | 0.76% (inactive) | 87.5 | 88.2 | -5.07% (inactive) | -5% (inactive) |
| CSc1nc(C)cc(Oc2ccc(=O)n(C)n2)n1 | 97 | 89.5% (inactive) | 97% (inactive) | 112% (inactive) | 90.5% (inactive) | 11.8% (inactive) | 78.7 | 90.5 | -3.92% (inactive) | -3.28% (inactive) |
| O=C(O)CCC(=O)c1c[nH]c2ccccc12 | 88 | 114% (inactive) | 88% (inactive) | 88.4% (inactive) | 95.6% (inactive) | -5.4% (inactive) | 101 | 95.6 | 1.47% (inactive) | -4.76% (inactive) |
| Cc1ccc(S(=O)(=O)C2(C(=O)Nc3cccnc3)CC2)cc1 | 92.5 | 96% (inactive) | 92.5% (inactive) | 91.6% (inactive) | 98.4% (inactive) | 3.19% (inactive) | 95.2 | 98.4 | -1.67% (inactive) | -8.67% (inactive) |
| O=C(O)CCCC(=O)Nc1ccc(Br)cc1C(=O)O | 95.5 | 90% (inactive) | 95.5% (inactive) | 93.8% (inactive) | 96.8% (inactive) | 14.4% (inactive) | 82.4 | 96.8 | -0.53% (inactive) | -0.16% (inactive) |
| Cc1cc(C)c2[nH]c(=O)c(C(c3nnnn3Cc3ccc4c(c3)OCO4)N3CCC(C)CC3)cc2c1 (stereo not given) | 90 | 106% (inactive) | 90% (inactive) | 84.4% (inactive) | 86.7% (inactive) | -6.47% (inactive) | 93.1 | 86.7 | -4.67% (inactive) | -6.83% (inactive) |
| O=C(c1ccccc1)c1ccc(N2CCOCC2)c(NC(=O)c2ccco2)c1 | 82.5 | 78.5% (inactive) | 82.5% (inactive) | 81.1% (inactive) | 87.3% (inactive) | 15.7% (inactive) | 71.6 | 87.3 | -3.16% (inactive) | 2.86% (inactive) |
| O=C(O)CCN1C(=O)c2ccccc2C1=O | 99 | 91% (inactive) | 99% (inactive) | 112% (inactive) | 97.5% (inactive) | -1.81% (inactive) | 99.4 | 97.5 | -2.24% (inactive) | 2.79% (inactive) |
| Cc1[nH]n2c(=O)cc(Cc3ccccc3)nc2c1C#N | 97.5 | 80% (inactive) | 97.5% (inactive) | 97.1% (inactive) | 81.5% (inactive) | -10.1% (inactive) | 91.6 | 81.5 | -2.89% (inactive) | -1.45% (inactive) |
| Cc1ccc(NC(=O)C2CCCN(S(=O)(=O)c3cnc[nH]3)C2)cc1C (stereo not given) | 95 | 110% (inactive) | 95% (inactive) | 102% (inactive) | 100% (inactive) | 5.56% (inactive) | 94.6 | 100 | -5.6% (inactive) | -2.3% (inactive) |
| CC(C)C(=O)Nc1nnc(CCc2nnc(NC(=O)C(C)C)s2)s1 | 99 | 97% (inactive) | 99% (inactive) | 106% (inactive) | 93.6% (inactive) | 2.27% (inactive) | 91.3 | 93.6 | -4.61% (inactive) | 0.16% (inactive) |
| Cc1ccc(NC(=O)c2cc(S(=O)(=O)N3CCC4(CC3)OCCO4)ccc2F)cc1 | 101 | 143% (inactive) | 101% (inactive) | 90.7% (inactive) | 99.3% (inactive) | 2.58% (inactive) | 96.7 | 99.3 | 1.97% (inactive) | -11% (inactive) |
| O=C(CSc1nc2ccccc2o1)Nc1ccccc1 | 107 | 124% (inactive) | 107% (inactive) | 105% (inactive) | 79% (inactive) | -11.4% (inactive) | 90.4 | 79 | -0.9% (inactive) | -4.83% (inactive) |
